In PMC3217223 (Bioorganic & Medicinal Chemistry, 2009):
Where a name gives a salt, the structure may show the parent alone.

Columns and labels:
NMDA receptors = type: cell-based; details: for NMDA receptor antagonism (in words): cerebellar granule neurons, glutamate or NMDA 100 μM + glycine 10 μM
[1] = tested on: bloodstream form T. brucei (strain 427); test: T. brucei culturing and drug test; type: cell-based, Trypanosoma brucei; details: for Trypanocidal activity (in words): at concentrations up to 5 mg mL^−1; for Trypanocidal properties (in words): bloodstream form T. brucei
In short: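 Parasites were kept at 37 °C in modified Iscove's medium (pH 7.4) and grown for 48 h with a range of test compound concentrations. Cell density at each concentration was counted by hemocytometer and expressed as percent of untreated control growth. Concentrations giving 50% and 90% growth inhibition (IC₅₀, IC₉₀) were determined. Run in triplicate.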

feline coronavirus = type: cell-based; details: microscopy and MTS assay
Coxsackievirus B4 = type: cell-based; details: microscopy and MTS assay
influenza virus B = type: cell-based, influenza virus B/Hong Kong/5/72; details: influenza virus B (B/Hong Kong/5/72); microscopy and MTS assay
[2] = tested on: herpes simplex virus type 2; type: cell-based; details: microscopy and MTS assay
influenza virus A/H3N2 = type: cell-based, influenza virus A/Hong Kong/7/87 (H3N2); details: influenza virus A/H3N2 (A/Hong Kong/7/87); microscopy and MTS assay
Punta Toro virus = type: cell-based; details: microscopy and MTS assay
influenza virus A/H1N1 = type: cell-based, influenza virus A/Puerto Rico/8/34 (H1N1); details: influenza virus A/H1N1 (A/Puerto Rico/8/34); microscopy and MTS assay
Reovirus-1 = type: cell-based; details: microscopy and MTS assay
sindbis virus = type: cell-based; details: microscopy and MTS assay
[3] = tested on: herpes simplex virus type 1; type: cell-based; details: microscopy and MTS assay
[4] = tested on: respiratory syncytial virus; type: cell-based; details: microscopy and MTS assay
vaccinia virus = type: cell-based
parainfluenza-3 virus = type: cell-based; details: microscopy and MTS assay
[5] = tested on: vesicular stomatitis virus; type: cell-based

## CN(C)C12CC3CC(CC(C)(C3)O1)C2 [Compound 11a, N,N-Dimethyl(3-methyl-2-oxaadamant-1-yl)amine hydrochloride]
NMDA receptors
  NMDA receptor antagonism (in words): inactive
[1]; compared with amantadine
  Trypanocidal activity relative to amantadine: at least 30 times
[1]; compared with rimantadine
  Trypanocidal activity relative to rimantadine: approximately twice

## NC12CC3CC(C1)CC(c1ccccc1)(C3)O2 [Compound 10c, (3-Phenyl-2-oxaadamant-1-yl)amine hydrochloride]
Feline coronavirus
  Antiviral activity: None of the tested compounds displayed activity
Coxsackievirus B4
  Antiviral activity: None of the tested compounds displayed activity
Influenza virus B
  Antiviral activity: none of the compounds was found to be active
[2]
  Antiviral activity: None of the tested compounds displayed activity
Influenza virus A/H3N2
  Antiviral activity: none of the compounds was found to be active
Punta Toro virus
  Antiviral activity: None of the tested compounds displayed activity
Influenza virus A/H1N1
  Antiviral activity: none of the compounds was found to be active
Reovirus-1
  Antiviral activity: None of the tested compounds displayed activity
Sindbis virus
  Antiviral activity: None of the tested compounds displayed activity
[3]
  Antiviral activity: None of the tested compounds displayed activity
[4]
  Antiviral activity: None of the tested compounds displayed activity
Vaccinia virus
  Antiviral activity: None of the tested compounds displayed activity
NMDA receptors
  NMDA receptor antagonism (in words): only a weak NMDA receptor antagonist
parainfluenza-3 virus
  Antiviral activity: None of the tested compounds displayed activity
[5]
  Antiviral activity: None of the tested compounds displayed activity

## c1ccc(CNC23CC4CC(CC(C4)O2)C3)cc1 [Compound 2a, N-Benzyl(2-oxaadamant-1-yl)amine hydrochloride]
Feline coronavirus
  Antiviral activity: None of the tested compounds displayed activity
Coxsackievirus B4
  Antiviral activity: None of the tested compounds displayed activity
Influenza virus B
  Antiviral activity: none of the compounds was found to be active
[2]
  Antiviral activity: None of the tested compounds displayed activity
Influenza virus A/H3N2
  Antiviral activity: none of the compounds was found to be active
Punta Toro virus
  Antiviral activity: None of the tested compounds displayed activity
Influenza virus A/H1N1
  Antiviral activity: none of the compounds was found to be active
Reovirus-1
  Antiviral activity: None of the tested compounds displayed activity
Sindbis virus
  Antiviral activity: None of the tested compounds displayed activity
[3]
  Antiviral activity: None of the tested compounds displayed activity
[4]
  Antiviral activity: None of the tested compounds displayed activity
Vaccinia virus
  Antiviral activity: None of the tested compounds displayed activity
NMDA receptors
  NMDA receptor antagonism (in words): inactive
parainfluenza-3 virus
  Antiviral activity: None of the tested compounds displayed activity
[5]
  Antiviral activity: None of the tested compounds displayed activity
[1]
  Trypanocidal activity (in words): no activity

## CC12CC3CC(C1)CC(N)(C3)O2 [Compound 10a, (3-Methyl-2-oxaadamant-1-yl)amine hydrochloride]
NMDA receptors
  NMDA receptor antagonism (in words): inactive

## c1ccc(CCNC23CC4CC(CC(C4)O2)C3)cc1 [Compound 2b, N-(2-Phenylethyl)(2-oxaadamant-1-yl)amine hydrochloride]
[1]
  Trypanocidal activity (in words): no activity

## CCC12CC3CC(C1)CC(NCc1ccccc1)(C3)O2 [Compound 13, N-Benzyl(3-ethyl-2-oxaadamant-1-yl)amine hydrochloride]
[1]
  Trypanocidal properties (in words): no significant trypanocidal properties

## CCC12CC3CC(C1)CC(NC)(C3)O2 [Compound 15, N-Methyl(3-ethyl-2-oxaadamant-1-yl)amine hydrochloride]
Feline coronavirus
  Antiviral activity: None of the tested compounds displayed activity
Coxsackievirus B4
  Antiviral activity: None of the tested compounds displayed activity
Influenza virus B
  Antiviral activity: none of the compounds was found to be active
[2]
  Antiviral activity: None of the tested compounds displayed activity
Influenza virus A/H3N2
  Antiviral activity: none of the compounds was found to be active
Punta Toro virus
  Antiviral activity: None of the tested compounds displayed activity
Influenza virus A/H1N1
  Antiviral activity: none of the compounds was found to be active
Reovirus-1
  Antiviral activity: None of the tested compounds displayed activity
Sindbis virus
  Antiviral activity: None of the tested compounds displayed activity
[3]
  Antiviral activity: None of the tested compounds displayed activity
[4]
  Antiviral activity: None of the tested compounds displayed activity
Vaccinia virus
  Antiviral activity: None of the tested compounds displayed activity
parainfluenza-3 virus
  Antiviral activity: None of the tested compounds displayed activity
[5]
  Antiviral activity: None of the tested compounds displayed activity
[1]
  Trypanocidal properties (in words): no significant trypanocidal properties

## NC12CC3CC(C1)CC(C1CCCCC1)(C3)O2 [Compound 10d, (3-cyclohexyl-2-oxaadamant-1-yl)amine hydrochloride]
Feline coronavirus
  Antiviral activity: None of the tested compounds displayed activity
Coxsackievirus B4
  Antiviral activity: None of the tested compounds displayed activity
Influenza virus B
  Antiviral activity: none of the compounds was found to be active
[2]
  Antiviral activity: None of the tested compounds displayed activity
Influenza virus A/H3N2
  Antiviral activity: none of the compounds was found to be active
Punta Toro virus
  Antiviral activity: None of the tested compounds displayed activity
Influenza virus A/H1N1
  Antiviral activity: none of the compounds was found to be active
Reovirus-1
  Antiviral activity: None of the tested compounds displayed activity
Sindbis virus
  Antiviral activity: None of the tested compounds displayed activity
[3]
  Antiviral activity: None of the tested compounds displayed activity
[4]
  Antiviral activity: None of the tested compounds displayed activity
Vaccinia virus
  Antiviral activity: None of the tested compounds displayed activity
parainfluenza-3 virus
  Antiviral activity: None of the tested compounds displayed activity
[5]
  Antiviral activity: None of the tested compounds displayed activity

## CN(Cc1ccccc1)C12CC3CC(CC(C3)O1)C2 [Compound 3a, N-Benzyl-N-methyl(2-oxaadamant-1-yl)amine]
NMDA receptors
  NMDA receptor antagonism (in words): inactive
[1]
  Trypanocidal activity (in words): no activity

## c1ccc(CN(Cc2ccccc2)C23CC4CC(CC(C4)O2)C3)cc1 [Compound 8, N,N-Dibenzyl(2-oxaadamant-1-yl)amine]
NMDA receptors
  NMDA receptor antagonism (in words): inactive
[1]
  Trypanocidal activity (in words): no activity

## CN(CCc1ccccc1)C12CC3CC(CC(C3)O1)C2 [Compound 3b, N-Methyl-N-(2-phenylethyl)(2-oxaadamant-1-yl)amine hydrochloride]
[1]
  Trypanocidal activity (in words): no activity

## CCN(CC)C12CC3CC(CC(CC)(C3)O1)C2 [Compound 12, N,N-Diethyl(3-ethyl-2-oxaadamant-1-yl)amine hydrochloride]
NMDA receptors; compared with amantadine
  Potency as NMDA receptor antagonist relative to amantadine: seven times more potent than amantadine
NMDA receptors; compared with memantine
  Potency as NMDA receptor antagonist relative to memantine: ten times less potent than memantine
